# Experimental data reported in the EternaBench riboswitch data.
# Tested on: MS2 coat protein
# Test: apparent Kd, MS2 coat protein; higher = weaker binding; RNA-MaP array; FMN 200 µM where present
# Procedure, shortened: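 The titrant was SNAP-549-labelled MS2 coat protein, run from 0.7 or 1.5 nM in doubling steps to 3 µM. It was applied to designs transcribed by stalled E. coli RNA polymerase on Illumina sequencing-chip clusters, without ligand first and then with constant ligand, in 100 mM Tris-HCl pH 7.5, 80 mM KCl, 4 mM MgCl2, BSA, DTT, yeast tRNA and Tween-20. The apparent Kd is the median of filtered per-cluster binding-curve fits, with green signal normalised to red-channel RNA signal and control-cluster median Fmax.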
# [1] = designed as: OFF switch for flavin mononucleotide, no ligand
# [2] = ligand present: flavin mononucleotide, designed as: OFF switch for flavin mononucleotide
# [3] = designed as: ON switch for flavin mononucleotide, no ligand
# [4] = ligand present: flavin mononucleotide, designed as: ON switch for flavin mononucleotide
Sequence,apparent Kd [1],apparent Kd [2],apparent Kd [3],apparent Kd [4]
AGUCGGAUCUAUUAACAUGAGGAUCACCCAUGUAUUUGCAACUAGGAUAUCGAUUAUUAUUUCGUCGAGAAGGAGUAUACAUAA,24.2 nM,37.3 nM,–,–
AGUCUGAGAGGAUAUACAAGGGAAAAAAAAGUAAGAUCCCUACAUGAGGAUCACCCAUGUAGAAGGCUCUGACA,98 nM,43.8 nM,–,–
AGUGAAUGUACAGGAUAUGCUGGACUUUGUCCAGCAGAAGGGUAUUAACAUGAGGAUCACCCAUGUUCAUUCACCAAAUUUAAU,–,–,38.8 nM,8.3 nM
AGUGACGGUACAGGAUAUGCUGGACUUUGUCCAGCAGAAGGGUAUUAACAUGAGGAUCACCCAUGUUCCGUCACCAAAUUUAAU,–,–,41 nM,7.4 nM
AGUGACUACGUAGGAUAUUAAAUCAUGUACUACAUGAGGAUCACCCAUGUUAAUUUAACAUCAGCUGAGAAGGACGUGGUCACA,–,–,20.6 nM,11.6 nM
AGUGCUAGAGGAUAUGCAGUGGCGUUCUGUAUUCACAGCUCACAUGAGGAUCACCCAUGUAGAAGGCUAGCUAC,23.6 nM,106 nM,–,–
AGUGUCAUCCAGAAGGCCUCAUGACAUGAGGAUCACCCAUGUUAUCAUGGGAGGAUAUGGAUGAUACAGCUACGUUUCGUAGCA,–,–,90.5 nM,25.4 nM
AGUGUCAUCGAGAAGGCCUCAUGAACAUGAGGAUCACCCAUGUAAUAUGGGAGGAUAUCGAUGAUACAGCUACGUUUCGUAGCA,–,–,51.4 nM,33.9 nM
AGUGUCAUCGAGAAGGCCUCGACAUGAGGAUCACCCAUGUUGUAAUAUGGGAGGAUAUCGAUGAUACAGCUACGUUUCGUAGCA,–,–,40.3 nM,13.4 nM
AGUGUCAUCGAGAAGGCCUUAACAUGAGGAUCACCCAUGUUGUAACAUGGGAGGAUAUCGAUGAUACAGCUACGUUUCGUAGCA,–,–,412 nM,25.5 nM
AGUGUGUGGCAGGAUAUUCUGUUGGUUAGGACAGAAGAAGGGUCUACAUGAGGAUCACCCAUGUAAGCGGUUGA,251 nM,428 nM,–,–
AGUUGCAAACACAACAUGAGGAUCACCCAUGUACUCUCGUGUAAGGAUAUACAUUCGUAUGGAAAGUAGAAGGUACUAAUUAUG,–,–,27.3 nM,32.1 nM
AGUUUUGUACAUGAGGAUCACCCAUGUUAAUAUGUGGUAGUCAGAAGGCAUUGUUAGUGUUUAUAUGAGGAUAUGAUUAUUCAG,–,–,41.1 nM,16.4 nM
AUAAAACAAAACCACACAUGAGGAUCACCCAUGUCAAGAUUACAGGAUAUCCAGCAGAGAUGCAUGGAGAAGGGUGAUCCCAAA,–,–,37.1 nM,56.5 nM
AUAAAACAUGAGGAUCACCCAUGUAGACACGAUGGAGGAUAUACUAGAUCGAAAGAUCUAGUAGAAGGCCGACGUA,–,–,21.3 nM,22.8 nM
AUAAAGCGUGCUACGCAAAAUAACGCAGAAGGCCAACAUGAGGAUCACCCAUGUAAAAGAAAGAUGGAGGAUAUGCGGUUUGGC,–,–,46.6 nM,5.74 nM
AUAAUGUGAGGAUAUCAGUCGACUAGCUGCGGCUAGUCGACUGAGAAGGCACAUGAGGAUCACCCAUGUGUUUC,17.9 nM,40.8 nM,–,–
AUAAUUAAGCGAGGAUAUAUAUAGAAUAAUUAUAUAGAAGGCGCAAAACAUGAGGAUCACCCAUGUCACCCAUGUUGUGUGUAA,–,–,121 nM,47.3 nM
AUAAUUAAUGCAGGAUAUCAGCACGUGUAGUGCUGAGAAGGGCACAUGAGGAUCACCCAUGUGAUCAAUUAAUAUUAAUAUUAU,61 nM,275 nM,–,–
AUACAUGAGGAUCACCCAUGUUACUGGGUCUUAAUAGAUCGUAGAAGGAUGUUAUUAUUAAUUUCAUAGGAUAUACUAUUUAGU,48.3 nM,32.9 nM,–,–
AUACCUUAUGAGAAGGCGAUCAUGAAACAUGAUCGAGGAUAUCAUGUAAACAUGAGGAUCACCCAUGUAUGGGUAUUAUGGUAC,–,–,28.4 nM,9.72 nM

Sequence,apparent Kd [1],apparent Kd [2],apparent Kd [3],apparent Kd [4]
AUACUCAUGUAAGGAUAUGCAGCCGAAACGGCUGCAGAAGGUACUAUAAUACAUGAGGAUCACCCAUGUCAAAAUAAACUAGUU,–,–,155 nM,36.5 nM
AUACUCAUGUAAGGAUAUGCAGUCGAAACGGCUGCAGAAGGUACUAUAAUACAUGAGGAUCACCCAUGUCAAAAUAAAAUAGUU,–,–,30.3 nM,22.7 nM
AUACUCGUUGUGAGGAUAUCGUUUUCGUCACGGAUCGAGAAGGCACAUGAGGAUCACCCAUGUUUGACGUGAAU,17.1 nM,44.3 nM,–,–
AUAGAAAGAUUAAUAUGAUUACAUGAGGAUCACCCAUGUAUAAAGGAUAUCGACGUCAAUGACGUCGAGAAGGUUAUACAUAAU,24.2 nM,84 nM,–,–
AUAGGUUAAGGAGGAUAUAGAGGGAGAAGUAAACAUGAGGAUCACCCAUGUAUUUAAUUAGUUUACUAGAAGGCUUAUGAUUGU,–,–,39.2 nM,43.7 nM
AUAUAAAAUAUAGGAUAUGGAAACAUGAGGAUCACCCAUGUAUGAUAAGAUAAAUUAUGAUAUAGCCAGAAGGAUACAAUAUAA,–,–,31.3 nM,38.3 nM
AUAUACUUUCGAGGAUAUCGGUGAUAAAUUUUACGAGAAGGCGAUAAAAGAUAUAAUCUUAUAGACAUGAGGAUCACCCAUGUA,–,–,30.3 nM,28 nM
AUAUAGCGAGGAUAUACAUGAGGAUCACCCAUGUGGUAGUAGAUACGGUAGAGCUAGUGUAGAAGGCGCUAUGA,463 nM,160 nM,–,–
AUAUAGGCUAACAUGAGGAUCACCCAUGUGUUAUACUUAAUAUAGGAUAUGUUUAUACUUUUUGGGCAGAAGGAUGGCCUAUAU,–,–,36.4 nM,27.3 nM
AUAUAUAUAAGGAAGGAUAUCUUAGAAAAAACAUGAGGAUCACCCAUGUAAAUAAAGAAUAAAUGGGAGAAGGUCCAUAUAUAUA,–,–,30.1 nM,16.3 nM
AUAUAUAUAGGAUAUACAUGAGGAUCACCCAUGUGCUUCAGCUAGGAGACUAGCAUUGGUAGAAGGAUAUAUAU,16.1 nM,26.1 nM,–,–
AUAUAUAUAUAAGGAUAUGUAUAUCCAACAUGAGGAUCACCCAUGUUGAGGAUCACCCAUGUAAAGCAGAAGGUAUAUAUAUAU,–,–,29.1 nM,18 nM
AUAUAUAUAUCAGGAUAUGGACAGGCCUGUUCGUAUUAAGACAUUAACAUGAGGAUCACCCAUGUCCAGAAGGGAUAUAUAUAU,109 nM,86.9 nM,–,–
AUAUAUGCCCAGAAGGUGCCAGCGAGAGCUGCACAUGAGGAUCACCCAUGUUGUCGGUGACGACGCAAGGAUAUGGGCAUAUAU,–,–,24.5 nM,7.26 nM
AUAUAUGCUAACAUGAGGAUCACCCAUGUGUUAUACUUAAUAUAGGAUAUGUUUAUACUUUUUGGGCAGAAGGAUGGCAUAUAU,–,–,26.1 nM,21.8 nM
AUAUCAAGCAAGGAUAUGCAAAUGGUUAUUUAUGCAGAAGGUGCAACAUGAGGAUCACCCAUGUUUCUGGGUUU,64.4 nM,101 nM,–,–
AUAUCCGAAGCAGGAUAUCGGCAAGGUGUCGAGGUAGAGCGUACUCACAUGAGGAUCACCCAUGUCGAGAAGGGCUACAGGAUG,16.8 nM,72.4 nM,–,–
AUAUCUAUAUCAGGAUAUGGACAGGCCUGUCCGUAUUGAGACAGUAACAUGAGGAUCACCCAUGUCCAGAAGGGAUCUAUAUAU,53.7 nM,45.7 nM,–,–
AUAUUACGAGGAUAUCGUUUUUUUCACAUGAGGAUCACCCAUGUUAUCCAUGUUUCGUUUCGAGAAGGCGUAAGUU,50.6 nM,36.1 nM,–,–
AUAUUUGUGUAGAAGGUACGUGAUUAGUCAUAGUAAGGAUAUACUGACAUGAGGAUCACCCAUGUAUAAAUAGUUAAAUGUUCU,–,–,14.4 nM,8.52 nM
